Experimental data: ChEMBL document CHEMBL1649117, “GRL-02031, a novel nonpeptidic protease inhibitor (PI) containing a stereochemically defined fused cyclopentanyltetrahydrofuran potent against multi-PI-resistant human immunodeficiency virus type 1 in vitro” (Antimicrob Agents Chemother, 2009)

What was measured:
[1] = tested on: Human immunodeficiency virus 1; assay: Ratio of EC50 for HIV1 JSL harboring L10I/L24I/L33F/E35D/M36I/N37S/M46L/I54V/R57K/I62V/L63P/A71V/G73S/82A in protease encoding region to EC50 for HIV1 ERS104pre; type: functional
[2] = tested on: Human immunodeficiency virus 1; assay: Antiviral activity against HIV1 JSL harboring L10I/L24I/L33F/E35D/M36I/N37S/M46L/I54V/R57K/I62V/L63P/A71V/G73S/82A in protease encoding region infected in human PHA-PBC assessed as inhibition of p24 Gag protein production by ELISA; type: functional, organism-based; settings: Human immunodeficiency virus 1, JSL
Method in brief: (§1)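 Phytohemagglutinin-stimulated PBMs (10^6/ml) infected with 50 TCID50s of each primary isolate, cultured with or without drug in 10-fold serial dilutions. On day 7, supernatant p24 Gag was measured by automated chemiluminescent enzyme immunoassay. […] Triplicate.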

[3] = tested on: Human immunodeficiency virus 1; assay: Ratio of EC50 for HIV1 G harboring L10I/V11I/T12E/I15V/L19I/R41K/M46L/L63P/A71T/V82A/L90M in protease encoding region to EC50 for HIV1 ERS104pre; type: functional
[4] = tested on: Human immunodeficiency virus 1; assay: Ratio of EC50 for HIV1 C harboring L10I/I15V/K20R/L24I/M36I/M46L/I54V/I62V/L63P/K70Q/V82A/L89M in protease encoding region to EC50 for HIV1 ERS104pre; type: functional
[5] = tested on: Human immunodeficiency virus 1; assay: Antiviral activity against HIV1 MOKW infected in human PHA-PBC assessed as inhibition of p24 Gag protein production by ELISA; type: functional, organism-based; settings: Human immunodeficiency virus 1, MOKW; method in brief: as §1
[6] = tested on: Human immunodeficiency virus 1; assay: Antiviral activity against HIV1 B harboring L10I/I15V/E35D/N37E/K45R/I54V/L63P/A71V/V82T/L90M/I93L/C95F in protease encoding region infected in human PHA-PBC assessed as inhibition of p24 Gag protein production by ELISA; type: functional, organism-based; settings: Human immunodeficiency virus 1, B; method in brief: as §1
[7] = tested on: Human immunodeficiency virus 1; assay: Antiviral activity against HIV1 A harboring L10I/I15V/E35D/N37E/K45R/I54V/L63P/A71V/V82T/L90M/I93L/C95F in protease encoding region infected in human PHA-PBC assessed as inhibition of p24 Gag protein production by ELISA; type: functional, organism-based; settings: Human immunodeficiency virus 1, A
Method in brief: (§2)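 Phytohemagglutinin-stimulated PBMs (10^6/ml) infected with 50 TCID50s of each primary isolate, cultured with or without drug in 10-fold serial dilutions. On day 7, supernatant p24 Gag was measured by automated chemiluminescent enzyme immunoassay. Triplicate.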

[8] = tested on: Human immunodeficiency virus 1; assay: Antiviral activity against HIV1 TM harboring L10I/K14R/R41K/M46L/I54V/L63P/A71V/V82A/L90M/I93L in protease encoding region infected in human PHA-PBC assessed as inhibition of p24 Gag protein production by ELISA; type: functional, organism-based; settings: Human immunodeficiency virus 1, TM; method in brief: as §1
[9] = tested on: Human immunodeficiency virus 1; assay: Ratio of EC50 for HIV1 TM harboring L10I/K14R/R41K/M46L/I54V/L63P/A71V/V82A/L90M/I93L in protease encoding region to EC50 for HIV1 ERS104pre; type: functional
Method in brief: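 PHA-stimulated PBMs (10^6/ml) infected with 50 TCID50s of primary HIV-1 isolate and cultured with 10-fold serial drug dilutions. Day 7 supernatant p24 Gag measured by chemiluminescent enzyme immunoassay. […] Triplicate. Ratio is resistant isolate EC50 over reference isolate EC50.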

[10] = tested on: Human immunodeficiency virus 1; assay: Ratio of EC50 for HIV1 A harboring L10I/I15V/E35D/N37E/K45R/I54V/L63P/A71V/V82T/L90M/I93L/C95F in protease encoding region to EC50 for HIV1 ERS104pre; type: functional
[11] = tested on: Human immunodeficiency virus 1; assay: Antiviral activity against HIV1 MM harboring L10I/K43T/M46L/I54V/L63P/A71V/V82A/L90M/Q92K in protease encoding region infected in human PHA-PBC assessed as inhibition of p24 Gag protein production by ELISA; type: functional, organism-based; settings: Human immunodeficiency virus 1, MM; method in brief: as §1
[12] = tested on: Human immunodeficiency virus 1; assay: Antiviral activity against HIV1 ERS104pre infected in human PHA-PBC assessed as inhibition of p24 Gag protein production by ELISA; type: functional, organism-based; settings: Human immunodeficiency virus 1, ERS104pre; method in brief: as §2
[13] = tested on: Human immunodeficiency virus 1; assay: Ratio of EC50 for HIV1 B harboring L10I/I15V/E35D/N37E/K45R/I54V/L63P/A71V/V82T/L90M/I93L/C95F in protease encoding region to EC50 for HIV1 ERS104pre; type: functional
[14] = tested on: Human immunodeficiency virus 1; assay: Ratio of EC50 for HIV1 MM harboring L10I/K43T/M46L/I54V/L63P/A71V/V82A/L90M/Q92K in protease encoding region infected to EC50 for HIV1 ERS104pre; type: functional
[15] = tested on: Human immunodeficiency virus 1; assay: Antiviral activity against HIV1 NL4-3 harboring L10F/L33F/M46I/I47V/Q58E/V82I/I84V/I85V amino acid substitution in protease encoding region infected in human MT4 cells assessed as inhibition of p24 Gag protein production selected at 5 uM of GRL-02031 by ELISA; type: functional, organism-based; settings: Human immunodeficiency virus 1, NL4-3, MT4
Method in brief: (§3)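 Cell-free passage used day-7 supernatants. Variants were then tested in MT-4 cells (10^5/ml) with 100 TCID50s, with or without drug, at 37°C. Day-7 p24 Gag was read by chemiluminescent immunoassay; EC50 vs drug-free control; triplicate.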

[16] = tested on: Human immunodeficiency virus 1; assay: Ratio of EC50 for HIV1 NL4-3 harboring L10F/L24I/M46I/L63P/A71V/G73S/V82T amino acid substitution in protease encoding region to EC50 for HIV1 NL4-3; type: functional
Method in brief: (§4)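 MT-4 cells (10^5/ml) infected with 100 TCID50s of PI-selected HIV-1NL4-3 variants or the parental strain, with or without serial drug concentrations, at 37°C. Day 7 supernatant p24 Gag measured by chemiluminescent enzyme immunoassay. […] Triplicate. Ratio is variant EC50 over wild-type EC50.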

[17] = tested on: Human immunodeficiency virus 1; assay: Ratio of EC50 for HIV1 NL4-3 harboring L10F/V32I/M46I/I54M//A71V/I84V amino acid substitution in protease encoding region to EC50 for HIV1 NL4-3; type: functional; method in brief: as §4
[18] = tested on: Human immunodeficiency virus 1; assay: Antiviral activity against HIV1 NL4-3 harboring L10I/G48V/I54V/L90M amino acid substitution in protease encoding region infected in human MT4 cells assessed as inhibition of p24 Gag protein production selected at 5 uM of saquinavir by ELISA; type: functional, organism-based; settings: Human immunodeficiency virus 1, NL4-3, MT4
Method in brief: as §3, with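 “HIV-1NL4-3 (500 TCID50s) was passaged in MT-4 cells, starting at 0.01–0.03 µM PI and raising the drug generally two- to threefold as virus propagated. Cell-free” for “Cell-free”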

[19] = tested on: Human immunodeficiency virus 1; assay: Antiviral activity against HIV1 NL4-3 infected in human MT4 cells assessed as inhibition of p24 gag protein production by ELISA; type: functional, organism-based; settings: Human immunodeficiency virus 1, NL4-3, MT4
Method in brief: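 MT-4 cells (10^5/ml) were infected with 100 TCID50s of HIV-1 and cultured at 37°C with or without various drug concentrations. On day 7, supernatant p24 Gag was measured by automated chemiluminescent enzyme immunoassay. […] Assays were run in triplicate.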

[20] = tested on: Human immunodeficiency virus 1; assay: Antiviral activity against HIV1 NL4-3 harboring L23I/K43I/M46I/I50L/G51A/A71V amino acid substitution in protease encoding region infected in human MT4 cells assessed as inhibition of p24 Gag protein production selected at 1 uM of atazanavir by ELISA; type: functional, organism-based; settings: Human immunodeficiency virus 1, NL4-3, MT4
Method in brief: as §3, with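 “HIV-1NL4-3 (500 TCID50s) was passaged in MT-4 cells, starting at 0.01–0.03 µM PI and raising the drug generally two- to threefold as virus propagated. Cell-free” for “Cell-free”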

[21] = tested on: Human immunodeficiency virus 1; assay: Ratio of EC50 for HIV1 NL4-3 harboring L10F/L33F/M46I/I47V/Q58E/V82I/I84V/I85V amino acid substitution in protease encoding region to EC50 for HIV1 NL4-3; type: functional; method in brief: as §4
[22] = tested on: Human immunodeficiency virus 1; assay: Antiviral activity against HIV1 NL4-3 harboring L10F/M46I/I54V/V82A amino acid substitution in protease encoding region infected in human MT4 cells assessed as inhibition of p24 Gag protein production selected at 1 uM of Lopinavir by ELISA; type: functional, organism-based; settings: Human immunodeficiency virus 1, NL4-3, MT4; method in brief: as §3
[23] = tested on: Human immunodeficiency virus 1; assay: Antiviral activity against HIV1 NL4-3 harboring L10F/L24I/M46I/L63P/A71V/G73S/V82T amino acid substitution in protease encoding region infected in human MT4 cells assessed as inhibition of p24 Gag protein production selected at 5 uM of indinavir by ELISA; type: functional, organism-based; settings: Human immunodeficiency virus 1, NL4-3, MT4
Method in brief: as §3, with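 “HIV-1NL4-3 (500 TCID50s) was passaged in MT-4 cells, starting at 0.01–0.03 µM PI and raising the drug generally two- to threefold as virus propagated. Cell-free” for “Cell-free”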

[24] = tested on: Human immunodeficiency virus 1; assay: Antiviral activity against HIV1 NL4-3 harboring L10F/V32I/M46I/I54M//A71V/I84V amino acid substitution in protease encoding region infected in human MT4 cells assessed as inhibition of p24 Gag protein production selected at 5 uM of amprenavir by ELISA; type: functional, organism-based; settings: Human immunodeficiency virus 1, NL4-3, MT4; method in brief: as §3
[25] = tested on: Human immunodeficiency virus 1; assay: Antiviral activity against HIV1 NL4-3 harboring L10F/D30N/K45I/A71V/T74S amino acid substitution in protease encoding region infected in human MT4 cells assessed as inhibition of p24 Gag protein production selected at 5 uM of nelfinavir by ELISA; type: functional, organism-based; settings: Human immunodeficiency virus 1, NL4-3, MT4
Method in brief: as §3, with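 “HIV-1NL4-3 (500 TCID50s) was passaged in MT-4 cells, starting at 0.01–0.03 µM PI and raising the drug generally two- to threefold as virus propagated. Cell-free” for “Cell-free”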

[26] = tested on: Human immunodeficiency virus 1; assay: Ratio of EC50 for HIV1 NL4-3 harboring L10F/D30N/K45I/A71V/T74S amino acid substitution in protease encoding region to EC50 for HIV1 NL4-3; type: functional
[27] = tested on: Human immunodeficiency virus 1; assay: Ratio of EC50 for HIV1 NL4-3 harboring L10I/G48V/I54V/L90M amino acid substitution in protease encoding region to EC50 for HIV1 NL4-3; type: functional; method in brief: as §4
[28] = tested on: Human immunodeficiency virus 1; assay: Ratio of EC50 for HIV1 NL4-3 harboring M46I/V82F/I84V amino acid substitution in protease encoding region to EC50 for HIV1 NL4-3; type: functional; method in brief: as §4
[29] = tested on: Human immunodeficiency virus 1; assay: Ratio of EC50 for HIV1 NL4-3 harboring L10F/M46I/I54V/V82A amino acid substitution in protease encoding region to EC50 for HIV1 NL4-3; type: functional; method in brief: as §4
[30] = tested on: Human immunodeficiency virus 1; assay: Ratio of EC50 for HIV1 NL4-3 harboring L23I/K43I/M46I/I50L/G51A/A71V amino acid substitution in protease encoding region to EC50 for HIV1 NL4-3; type: functional; method in brief: as §4
[31] = tested on: Human immunodeficiency virus 1; assay: Antiviral activity against HIV1 NL4-3 harboring M46I/V82F/I84V amino acid substitution in protease encoding region infected in human MT4 cells assessed as inhibition of p24 Gag protein production selected at 5 uM of ritonavir by ELISA; type: functional, organism-based; settings: Human immunodeficiency virus 1, NL4-3, MT4
Method in brief: as §3, with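 “HIV-1NL4-3 (500 TCID50s) was passaged in MT-4 cells, starting at 0.01–0.03 µM PI and raising the drug generally two- to threefold as virus propagated. Cell-free” for “Cell-free”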

CC(C)CN(C[C@@H](O)[C@H](Cc1ccccc1)NC(=O)O[C@H]1CO[C@H]2OCC[C@H]21)S(=O)(=O)c1ccc(N)cc1
Ratio EC50 [1]: 7 | EC50 [2]: 26 nM | Ratio EC50 [3]: 2 | Ratio EC50 [4]: 2 | EC50 [5]: 3 nM | EC50 [6]: 26 nM | EC50 [7]: 3 nM | EC50 [8]: 4 nM | Ratio EC50 [9]: 1 | Ratio EC50 [10]: 1 | EC50 [11]: 17 nM | EC50 [12]: 3.5 nM | Ratio EC50 [13]: 7 | Ratio EC50 [14]: 5

COC(=O)N[C@H](C(=O)N[C@@H](Cc1ccccc1)[C@@H](O)CN(Cc1ccc(-c2ccccn2)cc1)NC(=O)[C@@H](NC(=O)OC)C(C)(C)C)C(C)(C)C [ATAZANAVIR]
EC50 [15]: 36 nM | Ratio EC50 [16]: 15 | Ratio EC50 [17]: 1 | EC50 [18]: 320 nM | EC50 [19]: 4.3 nM | EC50 [20]: 310 nM | Ratio EC50 [21]: 8 | EC50 [22]: 41 nM | EC50 [23]: 63 nM | EC50 [24]: 3.2 nM | EC50 [25]: 24 nM | Ratio EC50 [26]: 6 | Ratio EC50 [27]: 74 | Ratio EC50 [28]: 5 | Ratio EC50 [29]: 10 | Ratio EC50 [30]: 72 | EC50 [31]: 21 nM
